From ChEMBL document CHEMBL3525985, “Regiospecificity and stereospecificity of human UDP-glucuronosyltransferases in the glucuronidation of estriol, 16-epiestriol, 17-epiestriol, and 13-epiestradiol” (Drug Metab Dispos, 2013)

Key:
[1] = target: T1, UDP-glucuronosyltransferase 1A10 (Homo sapiens, UniProt Q9HAW8); assay: Drug level assessed as recombinant human C-terminal His-tagged UGT1A10-mediated compound formation from 200 uM estriol after 15 to 60 mins by […] analysis in presence of UDPGA; type: ADME; settings: recombinant enzyme
T1 sequence (Q9HAW8 whole entry): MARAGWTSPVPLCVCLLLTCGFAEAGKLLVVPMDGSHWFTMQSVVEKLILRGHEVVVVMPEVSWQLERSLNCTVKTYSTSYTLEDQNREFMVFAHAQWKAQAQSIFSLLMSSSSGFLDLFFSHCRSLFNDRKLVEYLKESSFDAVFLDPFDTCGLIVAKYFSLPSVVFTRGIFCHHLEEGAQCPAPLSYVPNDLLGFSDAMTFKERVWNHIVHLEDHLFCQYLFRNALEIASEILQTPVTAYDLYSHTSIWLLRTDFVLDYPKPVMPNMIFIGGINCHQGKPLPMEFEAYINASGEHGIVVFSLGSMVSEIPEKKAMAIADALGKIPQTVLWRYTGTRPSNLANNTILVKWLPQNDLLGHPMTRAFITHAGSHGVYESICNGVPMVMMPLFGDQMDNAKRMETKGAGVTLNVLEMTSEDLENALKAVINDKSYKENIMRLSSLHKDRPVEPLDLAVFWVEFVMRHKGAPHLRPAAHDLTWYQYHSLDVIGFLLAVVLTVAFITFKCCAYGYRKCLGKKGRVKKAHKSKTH
Method in brief: (§1)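 UGT-enriched insect cell membranes (5 or 50 µg) in 50 mM phosphate pH 7.4, 10 mM MgCl2, 5 mM UDPGA; substrate 200 µM in DMSO (10% final); 15–60 min at 37°C; stopped with perchloric acid, on ice, centrifuged; glucuronides resolved by HPLC. Triplicates, no-UDPGA controls; rates normalized to relative UGT expression; substrate consumption ≤10%.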

UGT2A2 (Homo sapiens) = assay: Drug level assessed as recombinant human C-terminal His-tagged UGT2A2-mediated compound formation from at 200 uM 13-epiestradiol after 15 to 60 mins by HPLC analysis in presence of UDPGA; settings: recombinant enzyme
[2] = target: T2, UDP-glucuronosyltransferase 2B7 (Homo sapiens, UniProt P16662); assay: Drug level assessed as recombinant human C-terminal His-tagged UGT2B7-mediated compound formation from 200 uM 17-epiestriol after 15 to 60 mins by HPLC analysis in presence of UDPGA; type: ADME; settings: recombinant enzyme; method in brief: as §1
T2 sequence (P16662 whole entry): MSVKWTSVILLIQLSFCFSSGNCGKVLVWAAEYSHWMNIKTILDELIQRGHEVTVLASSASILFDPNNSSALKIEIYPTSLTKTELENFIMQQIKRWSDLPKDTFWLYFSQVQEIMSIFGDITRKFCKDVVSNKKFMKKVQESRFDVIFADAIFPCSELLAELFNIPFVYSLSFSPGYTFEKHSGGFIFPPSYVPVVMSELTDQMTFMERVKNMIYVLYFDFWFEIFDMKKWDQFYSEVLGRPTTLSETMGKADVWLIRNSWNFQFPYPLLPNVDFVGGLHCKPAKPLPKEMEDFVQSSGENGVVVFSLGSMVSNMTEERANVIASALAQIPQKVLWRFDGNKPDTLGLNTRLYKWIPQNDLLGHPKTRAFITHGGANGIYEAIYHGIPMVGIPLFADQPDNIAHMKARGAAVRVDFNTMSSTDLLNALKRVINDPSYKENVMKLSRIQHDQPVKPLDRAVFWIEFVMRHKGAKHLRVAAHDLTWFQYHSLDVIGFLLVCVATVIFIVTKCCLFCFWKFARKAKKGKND

[3] = target: T2, UDP-glucuronosyltransferase 2B7; assay: Drug level assessed as recombinant human C-terminal His-tagged UGT2B7-mediated compound formation from 4 mg 17-epiestriol after 5 hrs by NMR spectroscopic analysis in presence of UDPGA; type: ADME; settings: recombinant enzyme
Method in brief: (§2)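 Preparative biosynthesis: 4 mg 17-epiestriol or 8 mg 16-epiestriol with UGT2B7-enriched insect cell homogenate in 50 mM phosphate pH 7.4, 10 mM MgCl2, 50 mM UDPGA, 10% DMSO. Glucuronides fractionated by HPLC (0.1% HCOOH replacing phosphate, UV 280 nm), concentrated, lyophilized, then examined by NMR.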

[4] = target: T1, UDP-glucuronosyltransferase 1A10; assay: Drug level assessed as recombinant human C-terminal His-tagged UGT1A10-mediated compound formation from 200 uM 16-epiestriol after 15 to 60 mins by […] analysis in presence of UDPGA; type: ADME; settings: recombinant enzyme; method in brief: as §1
[5] = target: T2, UDP-glucuronosyltransferase 2B7; assay: Drug level assessed as recombinant human C-terminal His-tagged UGT2B7-mediated compound formation from 8 mg 16-epiestriol after 5 hrs by NMR spectroscopic analysis in presence of UDPGA; type: ADME; settings: recombinant enzyme; method in brief: as §2
[6] = test system: C[C@]12CC[C@@H]3c4ccc(O)cc4CC[C@H]3[C@@H]1C[C@@H](O)[C@@H]2O; assay: Drug metabolism assessed as human UGT1A10 F93G mutant-mediated estriol-3-glucuronide formation after 15 to 60 mins by Michaelis-Menten equation analysis in presence of UDPGA; type: ADME
Method in brief: (§3)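 UGT-enriched insect cell membranes (5 or 50 µg) were incubated with 0.2–300 µM aglycone in DMSO (10% final), 5 mM UDPGA, 10 mM MgCl2 and 50 mM phosphate pH 7.4 at 37°C. Reactions were stopped with perchloric acid and glucuronides measured by HPLC. Assays were in triplicate with substrate consumption ≤10%, rates normalized to relative UGT expression, and kinetics fitted to Michaelis-Menten.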

[7] = test system: C[C@]12CC[C@@H]3c4ccc(O)cc4CC[C@H]3[C@@H]1C[C@H](O)[C@@H]2O; assay: Drug metabolism assessed as human UGT1A10 F93G mutant-mediated 16-epiestriol-3-glucuronide formation after 15 to 60 mins by Michaelis-Menten equation analysis in presence of UDPGA; type: ADME; method in brief: as §3
[8] = test system: [H][C@@]12CCc3cc(O)ccc3[C@@]1([H])CC[C@]1(C)[C@H](O)[C@H](O)C[C@@]21[H]; assay: Drug metabolism assessed as human UGT1A10 F93G mutant-mediated 17-epiestriol-3-glucuronide formation after 15 to 60 mins by Michaelis-Menten equation analysis in presence of UDPGA; type: ADME; method in brief: as §3
[9] = substrate: [H][C@@]12CCc3cc(O)ccc3[C@@]1([H])CC[C@]1(C)[C@H](O)[C@H](O)C[C@@]21[H]; assay: Drug metabolism assessed as recombinant human C-terminal His-tagged UGT2B7-mediated 17-epiestriol-16-glucuronide formation after 15 to 60 mins by Michaelis-Menten equation analysis in presence of UDPGA; type: ADME; method in brief: as §3
[10] = substrate: C[C@]12CC[C@@H]3c4ccc(O)cc4CC[C@H]3[C@@H]1C[C@H](O)[C@@H]2O; assay: Drug metabolism assessed as recombinant human C-terminal His-tagged UGT2B7-mediated 16-epiestriol-16-glucuronide formation after 15 to 60 mins by Michaelis-Menten equation analysis in presence of UDPGA; type: ADME
Method in brief: (§4)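 For kinetics, the aglycone ranged from 0.2 to 300 μM in DMSO (10% final) with 5 mM UDPGA, 10 mM MgCl₂ and 50 mM phosphate pH 7.4. Enzyme was UGT-enriched insect cell membranes. Incubation was 15–60 min at 37°C, in triplicate, keeping substrate consumption ≤10%. Products were measured by HPLC and fitted to Michaelis-Menten. Rates were normalized to expression level.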

[11] = substrate: C[C@]12CC[C@@H]3c4ccc(O)cc4CC[C@H]3[C@@H]1C[C@@H](O)[C@@H]2O; assay: Drug metabolism assessed as recombinant human C-terminal His-tagged UGT2B7-mediated estriol-16-glucuronide formation after 15 to 60 mins by Michaelis-Menten equation analysis in presence of UDPGA; type: ADME
Method in brief: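 Kinetics with His-tagged UGT-enriched insect-cell membranes (5 or 50 µg): aglycone 0.2–300 µM in 10% DMSO, 5 mM UDPGA, 10 mM MgCl₂, 50 mM phosphate pH 7.4, 15–60 min at 37°C. Substrate consumption kept at or below 10%. Glucuronides quantified by HPLC in triplicate, rates normalized to expression, and data fitted to Michaelis-Menten.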

[12] = substrate: C[C@]12CC[C@@H]3c4ccc(O)cc4CC[C@H]3[C@@H]1C[C@@H](O)[C@@H]2O; assay: Drug metabolism assessed as recombinant human C-terminal His-tagged UGT1A10-mediated estriol-3-glucuronide formation after 15 to 60 mins by Michaelis-Menten equation analysis in presence of UDPGA; type: ADME; method in brief: as §4
[13] = substrate: [H][C@@]12CCc3cc(O)ccc3[C@@]1([H])CC[C@]1(C)[C@H](O)[C@H](O)C[C@@]21[H]; assay: Drug metabolism assessed as recombinant human C-terminal His-tagged UGT1A10-mediated 17-epiestriol-3-glucuronide formation after 15 to 60 mins by Michaelis-Menten equation analysis in presence of UDPGA; type: ADME; method in brief: as §3
[14] = substrate: C[C@]12CC[C@@H]3c4ccc(O)cc4CC[C@H]3[C@@H]1C[C@H](O)[C@@H]2O; assay: Drug metabolism assessed as recombinant human C-terminal His-tagged UGT1A10-mediated 16-epiestriol-3-glucuronide formation after 15 to 60 mins by Michaelis-Menten equation analysis in presence of UDPGA; type: ADME; method in brief: as §4

C[C@]12CC[C@@H]3c4ccc(O[C@@H]5O[C@H](C(=O)O)[C@@H](O)[C@H](O)[C@H]5O)cc4CC[C@H]3[C@@H]1C[C@@H](O)[C@@H]2O
Drug metabolism [1]: metabolite_detected

C[C@]12CC[C@@H]3c4ccc(O)cc4CC[C@H]3[C@@H]1C[C@@H](O)[C@@H]2O[C@@H]1O[C@H](C(=O)O)[C@@H](O)[C@H](O)[C@H]1O
Drug metabolism [1]: metabolite_detected

C[C@]12CC[C@@H]3c4ccc(O)cc4CC[C@H]3[C@@H]1C[C@@H](O[C@@H]1O[C@H](C(=O)O)[C@@H](O)[C@H](O)[C@H]1O)[C@@H]2O
Drug metabolism [1]: metabolite_detected

C[C@@]12CC[C@@H]3c4ccc(O)cc4CC[C@H]3[C@@H]1CC[C@@H]2O[C@@H]1O[C@H](C(=O)O)[C@@H](O)[C@H](O)[C@H]1O
Drug metabolism (UGT2A2 (Homo sapiens)): metabolite_detected

C[C@]12CC[C@@H]3c4ccc(O)cc4CC[C@H]3[C@@H]1C[C@@H](O[C@@H]1O[C@H](C(=O)O)[C@@H](O)[C@H](O)[C@H]1O)[C@H]2O
Drug metabolism [2]: metabolite_not_detected

C[C@]12CC[C@@H]3c4ccc(O[C@@H]5O[C@H](C(=O)O)[C@@H](O)[C@H](O)[C@H]5O)cc4CC[C@H]3[C@@H]1C[C@@H](O)[C@H]2O
Drug metabolism [2]: metabolite_detected

C[C@]12CC[C@@H]3c4ccc(O)cc4CC[C@H]3[C@@H]1C[C@@H](O)[C@H]2O[C@@H]1O[C@H](C(=O)O)[C@@H](O)[C@H](O)[C@H]1O
Drug metabolism [3]: metabolite_detected | Drug metabolism [2]: metabolite_detected

C[C@]12CC[C@@H]3c4ccc(O[C@@H]5O[C@H](C(=O)O)[C@@H](O)[C@H](O)[C@H]5O)cc4CC[C@H]3[C@@H]1C[C@H](O)[C@@H]2O
Drug metabolism [4]: metabolite_detected

C[C@]12CC[C@@H]3c4ccc(O)cc4CC[C@H]3[C@@H]1C[C@H](O[C@@H]1O[C@H](C(=O)O)[C@@H](O)[C@H](O)[C@H]1O)[C@@H]2O
Drug metabolism [5]: metabolite_detected | Drug metabolism [4]: metabolite_detected

C[C@]12CC[C@@H]3c4ccc(O)cc4CC[C@H]3[C@@H]1C[C@H](O)[C@@H]2O[C@@H]1O[C@H](C(=O)O)[C@@H](O)[C@H](O)[C@H]1O
Drug metabolism [5]: metabolite_detected | Drug metabolism [4]: metabolite_detected

UDP-glucuronosyltransferase 1A10 (Homo sapiens; F93G)
Km [6]: 230 µM | Vmax [6]: 0.00754 µmol/min/mg | Km [7]: 186 µM | Vmax [7]: 0.00225 µmol/min/mg | Km [8]: 51.1 µM | Vmax [8]: 0.00571 µmol/min/mg

B1: UDP-glucuronosyltransferase 2B7 (Homo sapiens) (protein)
chain: T2 sequence (P16662 whole entry)
Km [9]: 0.6 µM | Vmax [9]: 0.00082 µmol/min/mg | Km [10]: 38.4 µM | Vmax [10]: 0.00387 µmol/min/mg | Km [11]: 10.3 µM | Vmax [11]: 0.00151 µmol/min/mg

B2: UDP-glucuronosyltransferase 1A10 (Homo sapiens) (protein)
chain: T1 sequence (Q9HAW8 whole entry)
Km [12]: 68.4 µM | Vmax [12]: 0.0012 µmol/min/mg | Km [13]: 337 µM | Vmax [13]: 0.000958 µmol/min/mg | Km [14]: 59.8 µM | Vmax [14]: 0.0077 µmol/min/mg
